Laboratory results published in ChEMBL document CHEMBL1124128, “Angiotensin-converting enzyme inhibitors. Mercaptan, carboxyalkyl dipeptide, and phosphinic acid inhibitors incorporating 4-substituted prolines” (J Med Chem, 1988).
pIC50: −log10 of the molar value. Where “and” joins values, the source holds several entries; their conditions need not be identical. Equal values may be shown once.

Tests used:
[1] = biological target: T1, Angiotensin-converting enzyme (Rattus norvegicus, UniProt P47820); assay: In vitro inhibitory activity against angiotensin I converting enzyme of rats.; conditions: read-out: I50
T1 sequence (P47820 whole entry): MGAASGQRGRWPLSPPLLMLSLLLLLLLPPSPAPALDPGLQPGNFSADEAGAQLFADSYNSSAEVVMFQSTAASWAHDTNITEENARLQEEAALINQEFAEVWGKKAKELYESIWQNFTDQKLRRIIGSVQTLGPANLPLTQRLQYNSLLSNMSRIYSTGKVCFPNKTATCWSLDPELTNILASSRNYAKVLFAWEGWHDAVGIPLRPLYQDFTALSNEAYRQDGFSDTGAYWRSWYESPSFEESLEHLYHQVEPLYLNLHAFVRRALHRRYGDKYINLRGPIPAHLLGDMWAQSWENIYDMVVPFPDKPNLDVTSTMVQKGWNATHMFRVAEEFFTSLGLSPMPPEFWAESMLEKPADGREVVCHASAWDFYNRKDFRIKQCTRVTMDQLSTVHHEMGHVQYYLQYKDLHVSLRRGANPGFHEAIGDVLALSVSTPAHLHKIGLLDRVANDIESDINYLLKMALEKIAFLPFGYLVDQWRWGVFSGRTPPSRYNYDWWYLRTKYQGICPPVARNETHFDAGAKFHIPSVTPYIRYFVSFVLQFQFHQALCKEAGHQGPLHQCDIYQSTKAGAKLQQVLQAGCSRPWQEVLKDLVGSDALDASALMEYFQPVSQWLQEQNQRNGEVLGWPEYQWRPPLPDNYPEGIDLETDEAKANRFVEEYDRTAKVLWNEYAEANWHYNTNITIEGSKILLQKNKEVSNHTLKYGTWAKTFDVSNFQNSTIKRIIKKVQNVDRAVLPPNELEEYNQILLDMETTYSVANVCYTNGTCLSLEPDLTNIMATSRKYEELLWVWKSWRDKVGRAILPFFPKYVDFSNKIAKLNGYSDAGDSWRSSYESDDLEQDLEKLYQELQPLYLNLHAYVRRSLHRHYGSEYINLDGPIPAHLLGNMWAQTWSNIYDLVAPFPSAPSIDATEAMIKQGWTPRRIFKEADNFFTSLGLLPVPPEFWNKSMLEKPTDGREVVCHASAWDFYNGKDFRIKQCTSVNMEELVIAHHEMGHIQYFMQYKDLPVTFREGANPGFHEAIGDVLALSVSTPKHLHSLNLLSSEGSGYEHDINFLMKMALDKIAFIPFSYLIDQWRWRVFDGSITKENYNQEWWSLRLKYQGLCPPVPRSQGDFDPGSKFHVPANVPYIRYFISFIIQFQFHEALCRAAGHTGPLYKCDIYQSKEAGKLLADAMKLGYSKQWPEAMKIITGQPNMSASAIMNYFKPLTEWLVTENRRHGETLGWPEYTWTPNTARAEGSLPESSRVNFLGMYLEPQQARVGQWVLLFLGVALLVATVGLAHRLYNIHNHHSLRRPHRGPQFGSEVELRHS

[2] = biological target: T2, Angiotensin-converting enzyme (Rattus norvegicus) (UniProt P47820); assay: In vitro inhibition of rat Angiotensin I converting enzyme
T2 sequence (whole entry): T1 sequence (P47820 whole entry)

Rattus norvegicus [3] = assay: % Inhibition of angiotensin-I induced pressor response in normotensive rats after intravenous dosing of 0.05 umol/kg; format: functional
Method in brief: (§1)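 Male Sprague–Dawley rats (225–275 g) fitted with indwelling abdominal aorta and vena cava catheters, recovered at least 2 weeks, then tested conscious and unrestrained. Aortic pressure was recorded directly. Pressor responses to AI (310 ng/kg iv) and AII (100 ng/kg iv) were taken before dosing. Compound was given iv in water or 5% NaHCO3, and responses were followed up to 70 min. Maximum % inhibition is the mean of four animals per dose.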

Rattus norvegicus [4] = assay: % Inhibition of angiotensin-I induced pressor response in normotensive rats after intravenous dosing of 0.15 umol/kg; format: functional
Method in brief: (§2)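 Conscious, unrestrained male Sprague–Dawley rats (225–275 g) with indwelling aortic and vena caval catheters, allowed at least 2 weeks of recovery. Aortic pressure recorded directly. Baseline pressor responses to AI (310 ng/kg iv) and AII (100 ng/kg iv) were taken first. Compound was given iv in 0.1 mL water or 5% NaHCO3, and responses were followed for up to 70 min. Maximum % inhibition is the mean of four animals per dose.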

Rattus norvegicus [5] = assay: % Inhibition of angiotensin-I induced pressor response in normotensive rats after intravenous dosing of 0.5 umol/kg; format: functional; method in brief: as §2
Rattus norvegicus [6] = assay: % Inhibition of angiotensin-I induced pressor response in normotensive rats after intravenous dosing of 0.015 umol/kg; format: functional; method in brief: as §1
Rattus norvegicus [7] = assay: % Inhibition of angiotensin-I induced pressor response in normotensive rats after intravenous dosing of 1.5 umol/kg; format: functional; method in brief: as §2
Rattus norvegicus [8] = assay: % Inhibition of angiotensin-I induced pressor response in normotensive rats after intravenous dosing of 5 umol/kg; format: functional; method in brief: as §2
Rattus norvegicus [9] = assay: % Inhibition of angiotensin-I induced pressor response in normotensive rats after peroral dosing of 5 umol/kg; format: functional; conditions: po
Method in brief: (§3)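 Conscious, unrestrained catheterized male Sprague–Dawley rats (225–275 g) had direct aortic pressure recording. Baseline pressor responses were taken to AI (310 ng/kg iv) and AII (100 ng/kg iv). Compound was given orally in water, 5% NaHCO3 or 1% agar suspension. AI and AII responses were then tracked up to 280 min. Maximum % inhibition is the mean response of four animals per dose.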

Rattus norvegicus [10] = assay: % Inhibition of angiotensin-I induced pressor response in normotensive rats after peroral dosing of 50 umol/kg; format: functional; conditions: po; method in brief: as §3
Rattus norvegicus [11] = assay: % Inhibition of angiotensin-I induced pressor response in normotensive rats after peroral dosing of 15 umol/kg; format: functional; conditions: po; method in brief: as §3
Rattus norvegicus [12] = assay: % Inhibition of angiotensin-I induced pressor response in normotensive rats after peroral dosing of 0.5 umol/kg; format: functional; conditions: po; method in brief: as §3
Rattus norvegicus [13] = assay: % Inhibition of angiotensin-I induced pressor response in normotensive rats after peroral dosing of 1.5 umol/kg; format: functional; conditions: po; method in brief: as §3

Compound: COC1(OC)C[C@@H](C(=O)O)N(C(=O)[C@H](C)CS)C1
- pIC50 [1]: 8.14

Compound: O=C(O)[C@@H]1C[C@H](Cc2ccccc2)CN1C(=O)CP(=O)(O)CCCCc1ccccc1
- T50 [2]: 10 nM

Compound: C[C@H](CS)C(=O)N1CC(=O)C[C@H]1C(=O)O
- pIC50 [1]: 7.80

Compound: C[C@H](CS)C(=O)N1C[C@@H](S(=O)(=O)c2ccccc2)C[C@H]1C(=O)O
- pIC50 [1]: 7.55

Compound: C[C@H](CS)C(=O)N1CC2(C[C@H]1C(=O)O)OCCO2
- pIC50 [1]: 8.54

Compound: C[C@H]1C[C@@H](C(=O)O)N(C(=O)[C@H](C)CS)C1
- pIC50 [1]: 8.70

Compound: CO[C@H]1C[C@@H](C(=O)O)N(C(=O)CP(=O)(O)CCCCc2ccccc2)C1
- T50 [2]: 60 nM
- inhibition in vivo at 0.05 µmol/kg (Rattus norvegicus [3]): 16%
- inhibition in vivo at 0.15 µmol/kg (Rattus norvegicus [4]): 55%
- inhibition in vivo at 0.5 µmol/kg (Rattus norvegicus [5]): 90%

Compound: C[C@H](N[C@@H](CCc1ccccc1)C(=O)O)C(=O)N1C[C@H](Sc2ccccc2)C[C@H]1C(=O)O
- pIC50 [1]: 8.70
- inhibition in vivo at 0.015 µmol/kg (Rattus norvegicus [6]): 57%
- inhibition in vivo at 0.05 µmol/kg (Rattus norvegicus [3]): 94%

Compound: CS[C@H]1C[C@@H](C(=O)O)N(C(=O)[C@H](C)CS)C1
- pIC50 [1]: 8.52

Compound: O=C(O)[C@@H]1C[C@@H](Sc2ccccc2)CN1C(=O)CP(=O)(O)CCCCc1ccccc1
- T50 [2]: 17 nM
- inhibition in vivo at 0.05 µmol/kg (Rattus norvegicus [3]): 20%
- inhibition in vivo at 0.15 µmol/kg (Rattus norvegicus [4]): 19%
- inhibition in vivo at 0.5 µmol/kg (Rattus norvegicus [5]): 48%
- inhibition in vivo at 1.5 µmol/kg (Rattus norvegicus [7]): 69%
- inhibition in vivo at 5 µmol/kg (Rattus norvegicus [8]): 78%

Compound: O=C(O)[C@@H]1CC2(CN1C(=O)CP(=O)(O)CCCCc1ccccc1)SCCS2
- T50 [2]: 4 nM and 2 nM
- inhibition in vivo at 0.015 µmol/kg (Rattus norvegicus [6]): 20%
- inhibition in vivo at 0.05 µmol/kg (Rattus norvegicus [3]): 47%
- inhibition in vivo at 0.15 µmol/kg (Rattus norvegicus [4]): 80%
- inhibition in vivo at 0.5 µmol/kg (Rattus norvegicus [5]): 90%
- inhibition in vivo at 5 µmol/kg (Rattus norvegicus [9]): 28%
- inhibition in vivo at 50 µmol/kg (Rattus norvegicus [10]): 94%
- inhibition in vivo at 15 µmol/kg (Rattus norvegicus [11]): 74%

Compound: C[C@H](CS)C(=O)N1C[C@@H](Sc2ccccc2)C[C@H]1C(=O)O [ZOFENOPRILAT]
- pIC50 [1]: 8.10

Compound: C[C@H](CS)C(=O)N1C[C@@H](Oc2ccccc2)C[C@H]1C(=O)O
- pIC50 [1]: 7.01

Compound: O=C(O)[C@@H]1C[C@@H](c2ccccc2)CN1C(=O)CP(=O)(O)CCCCc1ccccc1
- T50 [2]: 120 nM
- inhibition in vivo at 0.05 µmol/kg (Rattus norvegicus [3]): 17%
- inhibition in vivo at 0.15 µmol/kg (Rattus norvegicus [4]): 37%
- inhibition in vivo at 0.5 µmol/kg (Rattus norvegicus [5]): 76%

Compound: C[C@H](CS)C(=O)N1C[C@@H]([S+]([O-])c2ccccc2)C[C@H]1C(=O)O (some centres not stated)
- pIC50 [1]: 7.34

Compound: CCOC(=O)[C@H](CCc1ccccc1)N[C@@H](C)C(=O)N1C[C@@H](Sc2ccccc2)C[C@H]1C(=O)O
- inhibition in vivo at 0.5 µmol/kg (Rattus norvegicus [12]): 29%
- inhibition in vivo at 1.5 µmol/kg (Rattus norvegicus [13]): 81%
- inhibition in vivo at 5 µmol/kg (Rattus norvegicus [9]): 86%

Compound: C[C@H](CS)C(=O)N1C[C@H](O)C[C@H]1C(=O)O
- pIC50 [1]: 7.59

Compound: CCOC(=O)[C@H](CCc1ccccc1)N[C@@H](C)C(=O)N1CCC[C@H]1C(=O)O
- inhibition in vivo at 0.5 µmol/kg (Rattus norvegicus [12]): 50%
- inhibition in vivo at 1.5 µmol/kg (Rattus norvegicus [13]): 84%
- inhibition in vivo at 5 µmol/kg (Rattus norvegicus [9]): 83%

Compound: CS[C@@H]1C[C@@H](C(=O)O)N(C(=O)CP(=O)(O)CCCCc2ccccc2)C1
- T50 [2]: 29 nM
- inhibition in vivo at 0.015 µmol/kg (Rattus norvegicus [6]): 7%
- inhibition in vivo at 0.05 µmol/kg (Rattus norvegicus [3]): 44%
- inhibition in vivo at 0.15 µmol/kg (Rattus norvegicus [4]): 27%
- inhibition in vivo at 0.5 µmol/kg (Rattus norvegicus [5]): 79%
